Bioassay records: PubChem BioAssay, several laboratories
Tb hexokinase – blocks Trypanosoma brucei hexokinase 1 activity; recombinant TbHK1, G6PDH-coupled NADH A340; inhibition, % at 10 µM; actives 0.11% (n = 220,000); AID 1430;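 active = inhibition of 50% or more in the single-dose primary screen; inactive = inhibition below 50%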
EP2 antag – inhibitors of human EP2 prostaglandin E2 receptor. P43116. C6 glioma cells expressing human EP2, cAMP TR-FRET; cells stimulated with saturating PGE2. inhibition, % at 25 µM. actives 0.52% (n = 260,000);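 active = percent inhibition above 40 after rounding to a whole number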;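 note: rat C6 glioma host cells with rolipram phosphodiesterase inhibitor present; the protocol text gives 20 µM as final concentration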
Target sequence (P43116 whole entry, looked up): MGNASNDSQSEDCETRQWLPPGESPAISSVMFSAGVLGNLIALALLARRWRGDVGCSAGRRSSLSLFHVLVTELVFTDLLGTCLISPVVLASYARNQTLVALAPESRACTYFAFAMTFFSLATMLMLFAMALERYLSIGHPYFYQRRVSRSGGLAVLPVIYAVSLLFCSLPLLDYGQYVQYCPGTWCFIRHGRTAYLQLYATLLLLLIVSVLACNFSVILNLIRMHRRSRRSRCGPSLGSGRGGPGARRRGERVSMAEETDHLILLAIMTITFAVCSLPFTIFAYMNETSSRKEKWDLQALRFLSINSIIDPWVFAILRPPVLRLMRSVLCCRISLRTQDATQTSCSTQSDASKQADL
EP2 mod – EP2 receptor (human) modulation; EP2-expressing cells, cAMP HTRF FRET, PGE2 co-stimulation; actives 0.83% (n = 260,000); AID 940; induction, % at 25 µM;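 active = compounds whose cAMP rise, as percent of the full-agonist control response, exceeds 60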;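 note: rat C6 glioma line stably carrying human EP2 under a CMV promoter; the protocol text gives 20 µM as final concentration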
HMGR II inh – E. faecalis class II HMG-CoA reductase inhibition; purified E. faecalis HMGR, NADPH absorbance 340 nm kinetic; inhibition, % at 10 µM; actives 0.41% (n = 190,000);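 active = inhibition above a set limit, the median over all tested compounds plus 3 SD, cut at about 9.5% in these data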;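 note: enzyme runs in reverse so mevalonate oxidation gives rising NADPH absorbance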
MT stabilizer – microtubule stabilizers in HeLa cells | HeLa tubulin immunostaining HCS, 24 h; share of cells brighter than vehicle mean+2SD | % tubulin-high responders, % at 10 µM | actives 0.83% (n = 200,000);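 active = plate Z-score above 3 for both tubulin-high and condensed-nucleus cell shares, with cell loss under 80%, at 10 µM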;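 note: anti alpha tubulin signal scored within the nucleus-defined area of each cell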
b-catenin transl – alters nuclear translocation of beta-catenin in HeLa cells | actives 0.3% (n = 190,000) | AID 1665 | immunofluorescence imaging | nuclear translocation activity, % at 5 µM;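 active = nuclear translocation activity above 50% at 5 µM, with a well cell count of 50 or more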;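 note: per-cell ratio of nuclear to cytoplasmic median beta-catenin stain intensity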
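System: HeLa cells, endogenous beta-catenin; compound dosing: 5 µM primary single dose, 0.1% DMSO, 0.02–20 µM confirmation series; incubation: 24 h compound exposure at 37°C, 5% CO2; signal: beta-catenin immunofluorescence imaging with DAPI; evaluation: % activation, nuclear-to-cytoplasmic median beta-catenin signal ratio per cell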
Large screens that a line does not name were inactive; ! = a repeat was not active. Rows were chosen to be rich in hits. Some 2.4% of all compounds tested hit in one or more screens of this group.

COc1ccc(NC(=O)CN(c2ccc3c(c2)OCO3)S(C)(=O)=O)c(OC)c1	none (no result: Tb hexokinase, HMGR II inh, MT stabilizer, b-catenin transl)
COc1ccccc1-n1c(C)ccc1C	none (no result: Tb hexokinase, HMGR II inh, MT stabilizer, b-catenin transl)
COc1ccc(CNc2ncnc3c2[nH]c2ccccc23)cc1	EP2 antag 60 (no result: HMGR II inh, MT stabilizer)
Cn1cc(-c2ccccc2C(N)=O)c(=O)c2cc(Cl)ccc21	none
CC(=O)CSc1nc(C2CC2)cc(C(F)(F)F)c1C#N	EP2 mod 86 (no result: Tb hexokinase, HMGR II inh, MT stabilizer, b-catenin transl)
Cc1ccc(C)c(NC(=O)CSC2=NCCS2)c1	none (no result: Tb hexokinase, HMGR II inh, MT stabilizer, b-catenin transl)
COC(=O)c1ccc(COc2ccccc2/C=N/NS(=O)(=O)c2ccccc2)cc1	MT stabilizer 23
Cc1c(C(=O)OC(C)C)sc2ncn(CC(=O)Nc3ccc(F)c(Cl)c3)c(=O)c12	none (no result: Tb hexokinase, HMGR II inh, MT stabilizer, b-catenin transl)
Cc1ccc(C(=O)Nc2ccc(C(F)(F)F)n(C)c2=O)cc1	none
O=C(NNC(=S)NC(=O)c1ccccc1[N+](=O)[O-])c1ccccc1[N+](=O)[O-]	none
CC1CCN(S(=O)(=O)c2cccc(C(=O)Oc3ccc([N+](=O)[O-])cc3)c2)CC1	EP2 antag 40
CCCCC(C)(O)C/C=C/[C@H]1[C@H](O)CC(=O)[C@@H]1CCCCCCC(=O)OC (stereo not given in full)	EP2 mod 97 (no result: b-catenin transl)
Cc1ccc(C)c(N2CCN(Cc3nnnn3C3CCCCC3)CC2)c1	EP2 mod 61!
CC(=O)N(CCS(=O)(=O)c1ccc(Cl)cc1)Cc1cccs1	none (no result: HMGR II inh, MT stabilizer)
CCC(C)c1ccc(NC(=O)C2CCCN(c3ncccn3)C2)cc1 (stereo not given)	MT stabilizer 36
CC(=O)C(C(C)=O)c1c(Cl)c(O)c(O)c2c(C(=O)c3ccccc3)coc12	EP2 antag 57
CCc1nn(CC(=O)NC(C)C)c(=O)c2cc3sc(C)cc3n12	none (no result: Tb hexokinase, EP2 antag, HMGR II inh, MT stabilizer, b-catenin transl)
O=C(O)c1c(-c2nccc3ccccc23)[nH]c(-c2ccccc2)c1S(=O)(=O)O	EP2 antag 75 (no result: Tb hexokinase, HMGR II inh, MT stabilizer, b-catenin transl)
COc1ccc2[nH]c3c(NCCN(C(C)C)C(C)C)ncnc3c2c1	none
CCOC(=O)CCN(Cc1cccs1)S(=O)(=O)c1ccc(Cl)cc1	EP2 mod 61
NS(=O)(=O)c1cc(Br)c(N=Nc2ccc(O)c3ncccc23)c(Br)c1	EP2 antag 47 (no result: Tb hexokinase, HMGR II inh, MT stabilizer, b-catenin transl)
Cc1ccc(S(=O)(=O)N2c3ccccc3CC2C)cc1 (stereo not given)	MT stabilizer 13
Cc1[nH]c2ccccc2c1-c1cc(-c2cc(-c3c(C)[nH]c4ccccc34)nc(N)n2)nc(N)n1	EP2 antag 42 (no result: Tb hexokinase, HMGR II inh, MT stabilizer, b-catenin transl)
CC1=CC(C)(C)N(S(=O)(=O)c2ccc(F)cc2)c2ccccc21	MT stabilizer 25
CCOC(=O)c1sc(N)c(C(=O)Nc2ccccc2OC)c1C	MT stabilizer 22, b-catenin transl 80
CCC(C)(C)n1nnnc1C(c1cc2cc(C)c(C)cc2[nH]c1=O)N1CCC(C)CC1 (stereo not given)	none (no result: Tb hexokinase, HMGR II inh, MT stabilizer, b-catenin transl)
O=C(Nc1ccc2nc(-c3ccccc3)oc2c1)c1ccco1	EP2 antag 42!
COc1ccccc1Sc1ccccc1/C=N/NC(N)=O	HMGR II inh 15
COc1ccc(C(=O)Nc2ccc(C(F)(F)F)n(C)c2=O)cc1	HMGR II inh 11
CC1CCCN(c2nc3c(c(=O)[nH]2)CCN(Cc2cc4c5c(c2O)CCCN5CCC4)C3)C1 (stereo not given)	none (no result: Tb hexokinase, HMGR II inh, MT stabilizer, b-catenin transl)
Cc1nnc(NC(=O)CSc2nc(-c3ccc(Cl)cc3)cs2)s1	none (no result: Tb hexokinase, HMGR II inh, MT stabilizer, b-catenin transl)
CN1C(=O)C2(NC(=O)c3ccccc3N2C)c2ccccc21 (stereo not given)	none (no result: HMGR II inh, MT stabilizer)
O=C1NC(=O)N(c2ccc(F)cc2)C(=O)/C1=C/c1ccc(N2CCOCC2)o1	none (no result: Tb hexokinase, HMGR II inh, MT stabilizer, b-catenin transl)
COC(=O)CSc1ncc(C#N)c(N)n1	HMGR II inh 63
COc1ccc2c(c1)C1C=CCC1C(c1cc3c(cc1Br)OCO3)N2 (stereo not given)	MT stabilizer 38 (no result: b-catenin transl)
O=C(C[n+]1ccc2ccccc2c1)c1cccc2ccccc12	none
COc1ccc2nc3cc(Cl)ccc3c(C#N)c2c1	none (no result: HMGR II inh, MT stabilizer)
Cc1ccc(OCC(=O)NC(=S)Nc2ccc3c4c(cccc24)CC3)cc1	EP2 mod 62
COc1ccc(CC(=O)NNC(=O)Cc2cccs2)cc1OC	none (no result: Tb hexokinase, HMGR II inh, MT stabilizer, b-catenin transl)
COc1ccc(/C(C)=N/OC/C(O)=C(\C#N)c2nc3ccccc3[nH]2)c(OC)c1	none
Cc1cc(C)c2nc(N3CCCCC3)c(C#N)cc2c1	EP2 mod 63 (no result: Tb hexokinase, HMGR II inh, MT stabilizer, b-catenin transl)
CC1=NN(c2ccc([N+](=O)[O-])cc2)C(c2ccccc2)C1 (stereo not given)	EP2 mod 62 (no result: b-catenin transl)
CCCCOc1ccc(-c2nnn(CC(=O)NCc3ccco3)n2)cc1	MT stabilizer 39
